An excerpt weighted towards active compounds, which were near 1.6% of everything screened.
TPT1 inh = Candida albicans TPT1 enzyme inhibitors, primary screen, biochemical, fluorescence polarization; tRNA 2'-phosphotransferase TPT1 (Candida albicans SC5314); recombinant caTPT1, FP RNA substrate dephosphorylation; inhibition, % at 5 µM; hit rate 0.81% among 300,000;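 active = inhibition above the mean of all tested compounds plus 3 SD, set per screening campaign, cut at about 24% in these data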
HNF4A DNA FP = change in binding of human HNF4A to DNA, primary screen, biochemical, fluorescence polarization, FITC-DNA. activity change, % at 10 µM. hit rate 0.3% among 360,000. 1 h; in the data active = activity change above about 30%, passing the limit was not always enough
CSN inh = inhibitors of CSN-mediated cullin deneddylation, primary screen, biochemical, fluorescence polarization, uHTS | COP9 signalosome complex subunit 5 (Homo sapiens), Q92905 | hit rate 0.38% among 360,000 | AID 651999, 2013 | inhibition, % at 12.5 µM | Purified CSN, SCF-Nedd8-OG deneddylation;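 active = pattern-corrected inhibition above about 35%, with an unprinted fluorescence ratio check between 0.5 and 1.5, limit read from the data, passing the limit was not always enough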
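Detection – fluorescence polarization · System – HEK293T-derived human Csn5 enzyme · Controls – substrate-only high control, full reaction low control · Timing – 90 min, room temperature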
PKA-R2B act = activators of PKA-R2B holoenzyme, primary screen, biochemical, fluorescence polarization, Cy5-IP20, human | PKA-R2B holoenzyme dissociation; R2B truncated from residue 108, S112A mutant; 0% DMSO only, 100% 113 µM cGMP | hit rate 0.079% among 340,000 | activation, % at 11.4 µM | AID 504700, 2011 | cAMP-dependent protein kinase catalytic subunit beta (Homo sapiens) + cAMP-dependent …;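 active = activation above a cutoff set at the mean over all compounds plus 3 SD, cut at about 18% in these data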;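 note: higher means more holoenzyme dissociation and a rise in polarization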
Rpn11 block = Rpn11 (PSMD14) deubiquitinase inhibitors, primary screen, biochemical, fluorescence polarization, uHTS; calls only at 20 µM; AID 588493, 2011; hit rate 0.59% among 360,000; 26S proteasome non-ATPase regulatory subunit 14 (Homo sapiens), O00487; human 26S proteasome, Ub4-pepOG fluorescence polarization; 20S core pre-blocked with epoxomicin;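 active = inhibition at 20 µM, scaled to each plate's controls, above about 33%, limit read from the data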
Target sequence (O00487 whole entry, looked up): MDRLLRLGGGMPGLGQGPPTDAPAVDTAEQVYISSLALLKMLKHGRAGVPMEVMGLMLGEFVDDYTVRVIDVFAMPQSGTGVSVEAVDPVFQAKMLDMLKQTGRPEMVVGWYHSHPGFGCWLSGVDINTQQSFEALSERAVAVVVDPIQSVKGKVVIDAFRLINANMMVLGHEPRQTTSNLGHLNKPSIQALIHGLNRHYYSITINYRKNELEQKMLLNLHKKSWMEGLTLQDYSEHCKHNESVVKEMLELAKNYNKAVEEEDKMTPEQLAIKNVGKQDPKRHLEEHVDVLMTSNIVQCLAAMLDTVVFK
PKA-R1A act = activators of PKA-R1A holoenzyme, primary screen, biochemical, fluorescence polarization, Cy5-IP20, bovine R1A, mouse PKAc; AID 504707, 2011; PKA-R1A dissociation; scaled: DMSO 0%, 113 µM cGMP 100%; activation, % at 11.4 µM; cAMP-dependent protein kinase type I-alpha regulatory subunit (Bos taurus) + …; hit rate 0.083% among 340,000;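 active = percent activation above the mean of all tested compounds plus 3 SD, cut at about 19% in these data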;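 note: higher means more PKAc released from R1A so a rise in polarization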
R1A FP artifact = FP signal interference without PKA proteins, confirmation, artefact control for PKA-R1A activator project, biochemical, fluorescence polarization, triplicate; hit rate 7% among 280; AID 504799, 2011; Cy5-IP20 peptide alone, fluorescence polarization artifact counterscreen; activation, % at 11.4 µM; shares compounds with PKA-R1A act;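 active = mean activation over triplicate runs exceeds the adjusted cutoff derived for the parent primary screen, cut at about 19% in these data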;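 note: no PKA protein present so any polarization rise reflects compound interference; higher means stronger polarization artifact and likely false positive in parent screen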
PKA-R1A confirm = activators of PKA-R1A holoenzyme, confirmation, biochemical, fluorescence polarization, Cy5-IP20, triplicate; hit rate 9% among 280; shares compounds with PKA-R1A act; activation, % at 11.4 µM; PKA-R1A holoenzyme dissociation;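 active = mean activation over replicate wells exceeds the adjusted hit threshold taken from the earlier primary screen, cut at about 20% in these data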
Of the large screens only hits and unclear results are named; the others gave an inactive call (follow-up assays come after a bar, where shown).

COc1ccc(C(=O)Nc2c3c(nn2-c2ccc(Cl)cc2)CS(=O)(=O)C3)cc1	PKA-R1A act 20 | R1A FP artifact inactive | PKA-R1A confirm inactive
CCC1Nc2ncnc(N3CCCCC3)c2N(Cc2ccc(C)cc2)C1=O (stereo unspecified)	none (no result: TPT1 inh)
Cc1cc(NC(=O)CSc2nc3cc(Cl)ccc3s2)no1	none
COc1ccc(-c2nnc(Nc3ccc(S(=O)(=O)Nc4nccs4)cc3)c3ccccc23)cc1	none (no result: TPT1 inh)
CN(Cc1ccccc1)c1ccc(C(CC(N)=O)NC(=O)c2ccc(Br)cc2)cc1[N+](=O)[O-] (stereo unspecified)	PKA-R1A act 25 | R1A FP artifact 19 | PKA-R1A confirm 19
Cc1cc(C)c2c(CC(=O)NC(C)C)coc2c1	none
O=C1/C(=C/c2cccnc2)SC(=S)N1CC1CCCO1 (stereo unspecified)	PKA-R1A act 25 | R1A FP artifact inactive | PKA-R1A confirm inactive
CC1CC(C)CN(S(=O)(=O)c2ccc(C(=O)NNC(=O)c3ccccc3F)cc2)C1 (stereo unspecified)	none (no result: TPT1 inh)
COc1ccccc1CCNC(=O)C(=O)c1cn(CC(=O)N2CCOCC2)c2ccccc12	PKA-R1A act 19 | R1A FP artifact inactive | PKA-R1A confirm inactive
CCC(C)(C)n1nnnc1C(c1cc2cccc(C)c2[nH]c1=O)N1CCN(C(=O)c2ccco2)CC1 (stereo unspecified)	PKA-R1A act 19 | R1A FP artifact inactive | PKA-R1A confirm inactive
COc1ccccc1CN(CC(=O)NCc1ccc(F)cc1)C(=O)c1csnn1	none
COc1ccc(OC)c(CN2C(=O)CSCC2(C)C(=O)NCc2ccccc2)c1 (stereo unspecified)	none (no result: TPT1 inh, PKA-R2B act, Rpn11 block, PKA-R1A act)
Cc1ccc(C)c(NC(=O)CN(C)C(=O)c2ccccc2OCc2ccccc2Cl)c1	none
C=CCN(CC=C)C(=O)C1CCN(S(=O)(=O)c2ccc(-n3cnnn3)cc2)CC1	none
CCSc1nc2c(c(=O)[nH]1)C(c1cccnc1)C(C(=O)OC)=C(C)N2 (stereo unspecified)	PKA-R1A act 20 | R1A FP artifact inactive | PKA-R1A confirm inactive
COc1ccc(CCc2nnc(CCC(=O)NCCc3ncccc3C)o2)cc1	none
Cc1cccc(NC(=O)c2sc(C)nc2C)c1	PKA-R1A act 19 | R1A FP artifact inactive | PKA-R1A confirm inactive
Cc1cccn2c(CN[C@@H]3CCCC[C@H]3c3ccccc3)c(C(=O)N3CCOCC3)nc12	PKA-R1A act 19 | R1A FP artifact inactive | PKA-R1A confirm inactive
COc1cccc(NC(=O)CN(C)C(=O)CCNS(=O)(=O)c2ccc(C)cc2)c1	PKA-R1A act 19 (no result: TPT1 inh) | R1A FP artifact inactive | PKA-R1A confirm inactive
CCOC(=O)c1nnn(-c2ccccc2C#N)c1C	PKA-R1A act 20 | R1A FP artifact inactive | PKA-R1A confirm inactive
O=C(O)c1nn(CC(=O)N2CCC(Cc3ccccc3)CC2)c(=O)c2ccccc12	PKA-R1A act 21 | R1A FP artifact inactive | PKA-R1A confirm inactive
CCCCn1nc(CC(=O)O)c2ccccc2c1=O	none
CC1CC(N(C(=O)c2ccc(Cl)cc2)c2ccccc2)c2ccccc2N1C(=O)c1ccco1 (stereo unspecified)	none
CCc1cc(Cn2nc(-c3ccccc3C)cc2C(=O)O)on1	PKA-R1A act 19 (no result: TPT1 inh) | R1A FP artifact inactive | PKA-R1A confirm inactive

Screening results deposited in PubChem by several laboratories.
